{
  "source": "ChEMBL document CHEMBL2176938",
  "about": "“Virtual screening and optimization yield low-nanomolar inhibitors of the tautomerase activity of Plasmodium falciparum macrophage migration inhibitory factor” (J Med Chem, 2012)",
  "data": [
    {"biological_target": "T1, Macrophage migration inhibitory factor (Homo sapiens, UniProt P14174)", "T1 sequence (P14174 whole entry)": "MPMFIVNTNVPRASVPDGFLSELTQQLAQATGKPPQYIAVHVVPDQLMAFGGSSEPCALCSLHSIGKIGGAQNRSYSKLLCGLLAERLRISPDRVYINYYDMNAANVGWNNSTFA", "assay": "(§1) Inhibition of human MIF", "settings": "not given; call rule not given here", "values": [
      {"smiles": "COc1cccc(Oc2cc(C)nc(N3CCOCC3)c2)c1", "Ki": "Not Active"}
    ]},
    {"biological_target": "T1, Macrophage migration inhibitory factor", "assay": "as §1", "settings": "read-out: Ki", "units": {"Ki": "µM"}, "values": [
      {"smiles": "Cc1cc(Oc2cccc(O)c2)cc(-c2ccccc2)n1", "Ki": 101},
      {"smiles": "COc1ccc(-c2cc(Oc3cc(C)cc(OC)c3)cc(C)n2)cc1", "Ki": 270}
    ]},
    {"biological_target": "T2, Macrophage migration inhibitory factor homologue (Plasmodium falciparum (isolate 3D7), UniProt Q8I5C5)", "T2 sequence (Q8I5C5 whole entry)": "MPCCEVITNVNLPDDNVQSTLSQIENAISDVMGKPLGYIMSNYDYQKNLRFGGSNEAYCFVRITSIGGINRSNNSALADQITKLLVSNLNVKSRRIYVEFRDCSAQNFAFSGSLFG", "assay": "(§2) Inhibition of recombinant Plasmodium falciparum MIF expressed in Escherichia coli BL21 (DE3) assessed as ketonization of enol form of 4-HPP substrate after 10 mins", "settings": "not given", "in_short": "(§3)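 PfMIF (75 nM trimer) in 25 mM potassium phosphate pH 7.4, preincubated 10 min with inhibitor at 1.5, 5 and 10 μM; DMSO vehicle 1% final. Started by adding enol 4-HPP (dissolved in absolute EtOH, stored −20°C) at varied concentrations. Enol-to-keto conversion read as fall in absorbance at 306 nm over 90 s; Ki values derived.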", "units": {"IC50": "µM"}, "values": [
      {"smiles": "COc1ccc(C(=O)c2oc3ccccc3c2NC(=O)C(C)C)cc1Cl", "Ki": "Not Active"},
      {"smiles": "COc1ccc(-c2cc(Oc3cccc(OC)c3)ccn2)cc1", "Ki": "Not Active"},
      {"smiles": "CC(=O)c1ccc(-c2ccc(C(=O)N3CCC(C(N)=O)CC3)o2)cc1", "Ki": "Not Active"},
      {"smiles": "CC1(C)CC(=O)C=C(Nc2ccc(S(N)(=O)=O)cc2)C1", "Ki": "Not Active"},
      {"smiles": "O=C(O)c1ccccc1C(=O)Nc1ncccc1OCc1ccc(Cl)c(Cl)c1", "Ki": "Not Active"},
      {"smiles": "CC(=O)O[C@@H]1C[C@H]2C(C)(C)C(=O)C=C[C@]2(C)[C@H]2CC[C@@]3(C)[C@H](c4ccoc4)C(=O)[C@H]4O[C@]43[C@@]21C", "note": "[EPOXYAZADIRADIONE]", "IC50": 10},
      {"smiles": "COc1ccc(Oc2cc(C)nc(-c3ccccc3)n2)cc1", "Ki": "Not Active"},
      {"smiles": "COc1ccc(-c2ccc(Oc3cccc(OC)c3)cc2)cc1", "Ki": "Not Active"},
      {"smiles": "O=C1C(=O)N(CNc2ccc3ccccc3c2)c2ccccc21", "Ki": "Not Active"},
      {"smiles": "O=C(O)c1ccccc1C(=O)N(Cc1cccnc1)Cc1ccc(Cl)cc1Cl", "Ki": "Not Active"},
      {"smiles": "O=C(NCc1ccc(F)cc1F)Nc1cnccc1C(F)(F)F", "Ki": "Not Active"},
      {"smiles": "Oc1cccc(Oc2ccc(-c3ccc(O)c(O)c3)cc2)c1", "Ki": "Not Active"},
      {"smiles": "COc1cccc(Oc2ccc(-c3ccc(OC)c(OC)c3)cc2)c1", "Ki": "Not Active"},
      {"smiles": "CNC(=O)c1cccc2cccc(Sc3ccccc3C(=O)O)c12", "Ki": "Not Active"},
      {"smiles": "CCc1ccc(CNc2ccc(S(N)(=O)=O)cc2)cc1", "Ki": "Not Active"},
      {"smiles": "CCc1ccc([C@H]2C[C@H](c3cccc(C)c3)n3ncnc3N2)cc1", "Ki": "Not Active"},
      {"smiles": "Oc1cccc(Oc2ccc(-c3cccc(O)c3)cc2)c1", "Ki": "Not Active"},
      {"smiles": "CCC[C@H](C(=O)Nc1ccc(F)c(F)c1F)c1ccccc1", "Ki": "Not Active"},
      {"smiles": "COc1ccc(NC(=O)[C@H]2CCC(C)=C(C)[C@@H]2C(=O)O)c(N2CCOCC2)n1", "Ki": "Not Active"},
      {"smiles": "Cc1cc(O)cc(Oc2ccnc(-c3ccc(O)cc3)c2)c1", "Ki": "Not Active"},
      {"smiles": "Oc1ccc(-c2ccc(Oc3cccc(O)c3)cc2)cc1", "Ki": "Not Active"},
      {"smiles": "CN1C(=O)N[C@@H](c2ccccc2)C2=C1CN(c1cccc(C(=O)O)c1)C2=O", "Ki": "Not Active"},
      {"smiles": "COc1ccc(-c2ccc(Oc3cccc(OC)c3)cn2)cc1", "Ki": "Not Active"}
    ]},
    {"biological_target": "T2, Macrophage migration inhibitory factor homologue", "assay": "as §2", "settings": "read-out: Ki", "in_short": "as §3", "units": {"Ki": "µM"}, "values": [
      {"smiles": "O=C1N=C(Nc2cccc(O)c2)S/C1=C\\c1cccc(O)c1", "Ki": 20.6},
      {"smiles": "CCOc1cccc(Oc2ccnc(N3CCOCC3)c2)c1", "Ki": 6.9},
      {"smiles": "COc1cccc(Oc2cc(C)nc(N3CCOCC3)c2)c1", "Ki": 0.043},
      {"smiles": "COc1cccc(Oc2cc(C)nc(-c3ccccc3)c2)c1", "Ki": 7.7},
      {"smiles": "Oc1ccc(-c2cc(Oc3cccc(O)c3)ccn2)cc1", "Ki": 3},
      {"smiles": "NC(=O)CSC1=Nc2ccccc2C2=N[C@H](Cc3c[nH]c4ccccc34)C(=O)N12", "Ki": 25.4},
      {"smiles": "Oc1cccc(Oc2c(F)c(N3CCOCC3)nc(F)c2Cl)c1", "Ki": 15.5},
      {"smiles": "COc1cc(C)cc(Oc2ccnc(N3CCOCC3)c2)c1", "Ki": 5.6},
      {"smiles": "N#Cc1cccc(Oc2ccc(-c3cccc(O)c3)nc2)c1", "Ki": 0.37},
      {"smiles": "Oc1cccc(Oc2ccc(-c3cccc(O)c3)nc2)c1", "Ki": 6.9},
      {"smiles": "Oc1cccc(Oc2ccnc(N3CCOCC3)c2)c1", "Ki": 43.4},
      {"smiles": "COc1ccc(-c2cc(Oc3cc(C)cc(OC)c3)ccn2)cc1", "Ki": 0.37},
      {"smiles": "Cc1cc(Oc2cccc(O)c2)cc(-c2ccccc2)n1", "Ki": 0.039},
      {"smiles": "COc1cc(C)cc(Oc2cc(C)nc(N3CCOCC3)c2)c1", "Ki": 1.2},
      {"smiles": "Cc1cc(Oc2cccc(C#N)c2)nc(-c2ccccc2)n1", "Ki": 1.6},
      {"smiles": "NS(=O)(=O)c1ccc(NC2=CC(=O)C(=O)c3ccccc32)cc1", "Ki": 99},
      {"smiles": "Cc1cc(Oc2cccc(O)c2)nc(-c2ccccc2)n1", "Ki": 19.3},
      {"smiles": "COc1cc(Cl)cc(Oc2ccnc(N3CCOCC3)c2)c1", "Ki": 2.6},
      {"smiles": "COc1cc(OC)cc(Oc2ccnc(N3CCOCC3)c2)c1", "Ki": 122},
      {"smiles": "Oc1ccc(-c2ccc(Oc3cccc(O)c3)cn2)cc1", "Ki": 67.6},
      {"smiles": "CCOc1cccc(Oc2cc(C)nc(N3CCOCC3)c2)c1", "Ki": 7.2},
      {"smiles": "Cc1cc(Oc2cccc(C#N)c2)cc(N2CCOCC2)n1", "Ki": 11.3},
      {"smiles": "COc1cccc(Oc2ccc(-c3cccc(OC)c3)nc2)c1", "Ki": 57.2},
      {"smiles": "COc1cccc(Oc2cc(C)nc(-c3ccccc3)n2)c1", "Ki": 5.5},
      {"smiles": "COc1ccc(-c2cc(Oc3cc(C)cc(OC)c3)cc(C)n2)cc1", "Ki": 0.038},
      {"smiles": "Oc1cccc(Oc2c(F)c(F)nc(N3CCCCC3)c2F)c1", "Ki": 28.6},
      {"smiles": "Oc1cccc(Oc2c(F)c(F)nc(N3CCOCC3)c2F)c1", "Ki": 8.6},
      {"smiles": "Cc1cc(Oc2ccc(O)cc2)nc(-c2ccccc2)n1", "Ki": 93.3},
      {"smiles": "COc1ccc(-c2nnc3ccc(Oc4cccc(O)c4)nn23)cc1", "Ki": 122},
      {"smiles": "COc1cccc(Oc2ccnc(N3CCOCC3)c2)c1", "Ki": 22.9}
    ]}
  ]
}
